Data from ChEMBL document CHEMBL1154975, “Selective inducible microsomal prostaglandin E(2) synthase-1 (mPGES-1) inhibitors derived from an oxicam template” (Bioorg Med Chem Lett, 2010).

Legend:
[1] = molecular target: T1, Prostaglandin G/H synthase 2 (Homo sapiens, UniProt P35354); experiment: Inhibition of human COX2 in IL1-beta treated human FF cells assessed as blockade of SnCl2-mediated PGH2 to PGF2alpha conversion after 50 mins by ELISA; assay type: cell-based
T1 sequence (P35354 whole entry): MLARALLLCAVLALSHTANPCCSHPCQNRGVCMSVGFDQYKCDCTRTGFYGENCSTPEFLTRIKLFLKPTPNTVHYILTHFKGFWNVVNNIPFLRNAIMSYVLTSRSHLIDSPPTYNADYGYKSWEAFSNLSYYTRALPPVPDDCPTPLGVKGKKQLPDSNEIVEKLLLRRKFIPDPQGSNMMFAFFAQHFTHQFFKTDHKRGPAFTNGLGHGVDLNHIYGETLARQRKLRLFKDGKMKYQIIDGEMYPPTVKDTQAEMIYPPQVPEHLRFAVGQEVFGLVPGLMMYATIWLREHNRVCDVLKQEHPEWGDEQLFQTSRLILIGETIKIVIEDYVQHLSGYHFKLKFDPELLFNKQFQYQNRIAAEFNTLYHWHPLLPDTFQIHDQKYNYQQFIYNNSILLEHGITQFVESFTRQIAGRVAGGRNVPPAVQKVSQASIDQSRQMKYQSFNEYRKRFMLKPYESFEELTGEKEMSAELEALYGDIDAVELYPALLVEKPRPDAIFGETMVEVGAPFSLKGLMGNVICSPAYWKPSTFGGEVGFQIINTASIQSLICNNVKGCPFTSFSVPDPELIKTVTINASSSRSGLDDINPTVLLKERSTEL
How it was run: (§1)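 Human fetal fibroblasts in DMEM/15% FBS at 37 °C, 5% CO2; after 20–24 h, stimulated 20–24 h with 1 ng/mL IL-1β, washed, compound 50 min in serum-free DMEM, then 10 µM arachidonic acid 10 min. PGE2 by ELISA. For PGF2α, SnCl2 added after compound for 10 min before arachidonic acid. IC50 from duplicate data.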

Prostaglandin E synthase [2] = molecular target: T2, Prostaglandin E synthase (Homo sapiens, UniProt O14684); experiment: Inhibition of human mPGES1 in IL1-beta treated human FF cells assessed as blockade of PGH2 to PGE2 conversion after 50 mins by ELISA; assay type: cell-based; how it was run: as §1
T2 sequence (O14684 whole entry): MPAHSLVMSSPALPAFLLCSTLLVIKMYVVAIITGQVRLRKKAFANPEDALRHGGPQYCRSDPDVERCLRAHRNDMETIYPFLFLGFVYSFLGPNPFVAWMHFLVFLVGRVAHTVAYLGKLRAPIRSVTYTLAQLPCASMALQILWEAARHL

Prostaglandin E synthase [3] = molecular target: T2, Prostaglandin E synthase; experiment: Inhibition of human mPGES1 assessed as PGE2 level after 41 sec by ELISA
How it was run: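 Enzyme in 100 mM potassium phosphate pH 6.2 with 2.5 mM glutathione, compound added in DMSO. Reaction started with PGH2 (final 2 µM), stopped with 2.5 mM FeCl2, diluted 120-fold into ELISA buffer. PGE2 by ELISA against a standard curve. % control set between reference-inhibited and enzyme-only controls; IC50 by 4-parameter log fit of duplicate data.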

[4] = molecular target: T3, Prostaglandin G/H synthase 1 (Homo sapiens, UniProt P23219); experiment: Inhibition of human recombinant COX1
Prostacyclin synthase = molecular target: T4, Prostacyclin synthase (Homo sapiens, UniProt Q16647); experiment: Inhibition of human prostacyclin synthase in IL-1-beta-stimulated human RASF cells assessed as PGF1alpha levels after 50 mins by ELISA; assay type: cell-based
T4 sequence (Q16647 whole entry): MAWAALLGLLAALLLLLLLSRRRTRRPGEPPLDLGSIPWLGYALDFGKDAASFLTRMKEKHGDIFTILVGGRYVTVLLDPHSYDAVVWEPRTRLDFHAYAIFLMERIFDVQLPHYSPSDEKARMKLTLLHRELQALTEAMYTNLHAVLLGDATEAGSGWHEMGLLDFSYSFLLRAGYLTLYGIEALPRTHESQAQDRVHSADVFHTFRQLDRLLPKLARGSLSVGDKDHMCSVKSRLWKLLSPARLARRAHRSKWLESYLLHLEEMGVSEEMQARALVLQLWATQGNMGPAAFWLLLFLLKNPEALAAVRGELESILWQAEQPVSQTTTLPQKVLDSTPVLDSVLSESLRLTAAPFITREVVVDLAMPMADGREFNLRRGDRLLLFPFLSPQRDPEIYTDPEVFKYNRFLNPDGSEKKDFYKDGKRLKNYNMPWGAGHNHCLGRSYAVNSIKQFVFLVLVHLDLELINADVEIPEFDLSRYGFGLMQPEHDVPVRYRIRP
How it was run: (§2)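 RA synovial fibroblasts cultured 3 days in DMEM/10% FBS, then 24 h with 1 ng/mL IL-1β in DMEM/1% FBS. Washed; compound (1% Me2SO final) 50 min, then 10 µM arachidonic acid 10 min at 37 °C. For PGF2α, 2 mg/mL SnCl2 added 40 min after compound. Prostanoids in conditioned media by ELISA.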

[5] = Aqueous solubility assessed as nitrogen content after 24 hrs; assay type: physicochemical
How it was run: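 Test compound from 30 mM DMSO stock diluted into 50 mM sodium phosphate buffer at the indicated pH (final 2% DMSO). Shaken 24 h at room temperature (23–25 °C), vacuum filtered. Filtrate nitrogen measured by chemiluminescent nitrogen detection; concentration derived from nitrogen count in molecular formula, reported in µg/mL and µM.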

Prostaglandin E synthase [6] = molecular target: T2, Prostaglandin E synthase; experiment: Inhibition of human mPGES1 in […] assessed as PGE2 level after 24 hrs by ELISA; assay type: tissue-based, Blood; conditions: in the assay text read “by ELISA” for “after 24 hrs by ELISA”
How it was run: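 Heparinized healthy-donor human whole blood (100 µL/well) mixed with 10⁵ 1483 head-and-neck carcinoma cells, compound 15 min at 37 °C, then 30 µM arachidonic acid 10 min. Centrifuged 930 g 10 min; plasma PGE2 by ELISA.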

[7] = molecular target: T1, Prostaglandin G/H synthase 2; experiment: Inhibition of human recombinant COX2
[8] = molecular target: T1, Prostaglandin G/H synthase 2; experiment: Inhibition of human COX2 in IL-1-beta-stimulated human RASF cells assessed as PGF2alpha levels after 50 mins by ELISA; assay type: cell-based; how it was run: as §2
Thromboxane-A synthase = molecular target: T5, Thromboxane-A synthase (Homo sapiens, UniProt P24557); experiment: Inhibition of human thromboxane A synthase in IL-1-beta-stimulated human RASF cells assessed as TXB2 levels after 50 mins by ELISA; assay type: cell-based
T5 sequence (P24557 whole entry): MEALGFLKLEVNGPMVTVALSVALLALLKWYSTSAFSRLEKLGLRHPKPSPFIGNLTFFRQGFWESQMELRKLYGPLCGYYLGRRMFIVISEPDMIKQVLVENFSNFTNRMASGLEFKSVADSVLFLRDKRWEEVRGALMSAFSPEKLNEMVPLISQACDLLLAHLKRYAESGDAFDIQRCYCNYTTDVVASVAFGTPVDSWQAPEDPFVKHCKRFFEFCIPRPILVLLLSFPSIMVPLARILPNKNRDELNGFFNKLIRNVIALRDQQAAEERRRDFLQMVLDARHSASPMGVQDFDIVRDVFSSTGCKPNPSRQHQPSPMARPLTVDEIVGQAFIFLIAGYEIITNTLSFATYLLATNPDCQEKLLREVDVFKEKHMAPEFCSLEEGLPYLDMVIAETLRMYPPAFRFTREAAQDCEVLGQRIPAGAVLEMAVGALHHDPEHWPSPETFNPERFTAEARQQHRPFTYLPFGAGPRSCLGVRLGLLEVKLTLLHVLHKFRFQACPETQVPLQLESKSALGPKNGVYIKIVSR

Prostaglandin E synthase [9] = molecular target: T2, Prostaglandin E synthase; experiment: Inhibition of human mPGES1 in IL-1-beta-stimulated human RASF cells assessed as blockade of PGH2 to PGE2 conversion after 50 mins by ELISA; assay type: cell-based; how it was run: as §2
[10] = Inhibition of rat mPGES1
[11] = molecular target: T3, Prostaglandin G/H synthase 1; experiment: Inhibition of COX1
[12] = molecular target: T6, Prostaglandin G/H synthase 2 (Homo sapiens) (UniProt P35354); experiment: Inhibition of COX2
T6 sequence (whole entry): T1 sequence (P35354 whole entry)

T3 sequence (P23219 whole entry): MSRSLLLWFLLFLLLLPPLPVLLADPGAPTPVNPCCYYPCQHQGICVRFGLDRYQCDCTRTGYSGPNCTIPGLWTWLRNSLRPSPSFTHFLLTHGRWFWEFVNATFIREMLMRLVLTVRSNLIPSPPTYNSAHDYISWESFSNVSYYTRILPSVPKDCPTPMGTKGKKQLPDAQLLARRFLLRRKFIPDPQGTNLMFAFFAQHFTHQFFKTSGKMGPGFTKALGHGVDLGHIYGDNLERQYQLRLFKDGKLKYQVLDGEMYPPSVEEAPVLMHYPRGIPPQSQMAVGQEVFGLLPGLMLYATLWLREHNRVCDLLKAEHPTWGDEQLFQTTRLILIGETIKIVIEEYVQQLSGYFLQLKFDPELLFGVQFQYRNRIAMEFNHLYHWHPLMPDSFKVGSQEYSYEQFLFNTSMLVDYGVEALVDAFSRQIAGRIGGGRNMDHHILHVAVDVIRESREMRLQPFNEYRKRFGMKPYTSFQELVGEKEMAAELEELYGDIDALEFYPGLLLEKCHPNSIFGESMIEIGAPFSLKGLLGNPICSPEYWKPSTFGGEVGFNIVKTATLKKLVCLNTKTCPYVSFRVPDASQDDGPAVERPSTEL

| SMILES | IC50 [1] | IC50 (Prostaglandin E synthase [2]) | IC50 (Prostaglandin E synthase [3]) | other results |
| --- | --- | --- | --- | --- |
| Cc1ccc(-c2ccc(NC(=O)C3=C(O)c4ccccc4S(=O)(=O)N3)cc2)cc1 | > 100 µM | 2.24 µM | < 0.07 µM |  |
| O=C(Nc1ccc(-c2ccc(Cl)c(Cl)c2)cc1)C1=C(O)c2ccccc2S(=O)(=O)N1 | > 100 µM | 0.42 µM | 0.016 µM | IC50 [4]: 118 µM; IC50 (Prostacyclin synthase): > 100 µM; solubility at 24 h [5]: < 3 µM; IC50 (Prostaglandin E synthase [6]): 5 µM; IC50 [7]: 263 µM; IC50 [8]: > 100 µM; IC50 (Thromboxane-A synthase): > 100 µM; IC50 (Prostaglandin E synthase [9]): 0.5 µM |
| CC(C)c1ccc2c(c1)c(SC(C)(C)C)c(CC(C)(C)C(=O)O)n2Cc1ccc(Cl)cc1 |  |  |  | IC50 [10]: 3.2 µM |
| O=C(Nc1ccc(-c2ccc(Cl)c(Cl)c2)cc1)C1=C(O)c2cc(O)ccc2S(=O)(=O)N1 | > 100 µM | 1.45 µM | 0.098 µM |  |
| O=C(CNS(=O)(=O)c1ccccc1C(=O)O)Nc1ccc(-c2ccc(Cl)c(Cl)c2)cc1 | > 100 µM | 37.6 µM | 5.76 µM |  |
| Cc1cccc(-c2ccc(NC(=O)C3=C(O)c4ccccc4S(=O)(=O)N3)cc2)c1C | 94.7 µM | 6.59 µM | 1 µM |  |
| O=C(Nc1ccc(C(=O)c2ccc(Cl)cc2)c(Cl)c1)C1=C(O)c2ccccc2S(=O)(=O)N1 | 95.6 µM | 1.14 µM | 0.11 µM |  |
| O=C(Nc1ccccc1CCc1ccc(Cl)c(Cl)c1)C1=C(O)c2ccccc2S(=O)(=O)C1 | > 90 µM | 3.4 µM | 1.68 µM |  |
| O=C(Nc1ccc(-c2ccc(Cl)cc2)cc1)C1=C(O)c2ccccc2S(=O)(=O)N1 | 33.7 µM | 1.45 µM | 0.29 µM |  |
| O=C(Nc1ccc(CCc2ccc(Cl)c(Cl)c2)cc1)C1=C(O)c2ccccc2S(=O)(=O)N1 | > 68 µM | 0.46 µM | 0.11 µM | IC50 [4]: 489 µM; INH [11]: > 50 µM; IC50 [7]: 467 µM; INH [12]: > 50 µM |
| O=C(Nc1ccc(-c2ccc(Cl)cc2Cl)cn1)C1=C(O)c2ccccc2S(=O)(=O)N1 |  |  | 11.7 µM |  |
| CN1C(C(=O)Nc2ccc(-c3ccc(Cl)c(Cl)c3)cc2)=C(O)c2ccccc2S1(=O)=O |  | 2.04 µM | 0.28 µM |  |
| N#Cc1ccc(-c2ccc(NC(=O)C3=C(O)c4ccccc4S(=O)(=O)N3)cc2)cc1 |  |  | 3.96 µM |  |
| O=C(Nc1ccc(-c2ccc(Cl)c(Cl)c2)cc1)C1NS(=O)(=O)c2ccccc2C1O (stereo not drawn) | > 100 µM | 0.67 µM | 0.19 µM | IC50 [4]: > 50 µM; IC50 [7]: > 50 µM |
| O=C(Nc1cccc(C(=O)c2ccc(Cl)cc2)c1)C1=C(O)c2ccccc2S(=O)(=O)N1 | 95.3 µM | 2.16 µM | 3.91 µM |  |
| O=C(CNS(=O)(=O)c1ccccc1CO)Nc1ccc(-c2ccc(Cl)c(Cl)c2)cc1 |  |  | 29.6 µM |  |
